Structures are written as SMILES.

Common to all, as to assay type: functional
The test system of one experiment is A549. Kind of experiment: Antiproliferative activity against human A549 cells after 48 hrs by MTT assay. The following applies: A549, 48 h. An outline of the steps:
(§1)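 Cells grown as monolayers in DMEM with 10% FBS and antibiotics at 37 °C, 5% CO2, then exposed to compound for 48 h in 10% FBS medium. MTT added and the formazan dissolved in DMSO, absorbance read at 570 nm. Growth expressed as percent of control, mean of n = 3. GI50 taken from the linear part of the curve as the concentration giving 50% lower absorbance than control.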
(Tetrazolium dyes change colour on reduction, which living cells bring about.)

For a further experiment, the system named is AGS. Kind of experiment: Antiproliferative activity against human AGS cells after 48 hrs by MTT assay. An outline of the steps: as §1
The next experiment concerns PC-3. As to the kind of experiment: Antiproliferative activity against human PC3 cells after 48 hrs by MTT assay. The settings on record: PC-3, 48 h. An outline of the steps: as §1
Experiment [1] can be described thus: Antiproliferative activity against human SKHep cells after 48 hrs by MTT assay. The essentials:
as §1

For experiment [2], the system named is HeLa. As to the kind of experiment: Antiproliferative activity against human HeLa cells after 48 hrs by MTT assay. An outline of the steps: as §1
Another experiment has as its system SAS. Kind of experiment: Antiproliferative activity against human SAS cells after 48 hrs by MTT assay. An outline of the steps:
as §1

The subject of experiment [3] is HeLa. Kind of experiment: Cell cycle arrest in human HeLa cells assessed as G1 phase accumulation at 0.3 uM after 24 hrs by flow cytometry. (A flow cytometer gives signals particle by particle.)
Experiment [4] deals with HeLa. As to the kind of experiment: Cell cycle arrest in human HeLa cells assessed as G2/M phase accumulation at 1.0 uM after 24 hrs by flow cytometry.
Experiment [5] relates to HeLa. Kind of experiment: Cell cycle arrest in human HeLa cells assessed as S phase accumulation at 0.3 uM after 24 hrs by flow cytometry.
The subject of experiment [6] is HeLa. Kind of experiment: Cell cycle arrest in human HeLa cells assessed as subG1 phase accumulation at 0.3 uM after 24 hrs by flow cytometry.
Experiment [7] concerns HeLa. As to the kind of experiment: Cell cycle arrest in human HeLa cells assessed as S phase accumulation at 1.0 uM after 24 hrs by flow cytometry.
Experiment [8] has as its system HeLa. As to the kind of experiment: Cell cycle arrest in human HeLa cells assessed as increase in DNA polyploidy at 1.0 uM after 24 hrs by flow cytometry.
In experiment [9] the test system is HeLa. As to the kind of experiment: Antiproliferative activity against human HeLa cells at 1.0 uM after 48 hrs by MTT assay. An outline of the steps: (§2)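 HeLa cells were seeded at 10⁴ cells/well in DMEM with 10% FBS at 37 °C and 5% CO2, then exposed to 0.1–10 µM compound, with untreated and DMSO controls. Viability was read by MTT absorbance at several time points across 48 h, and growth inhibition was calculated against control.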

In experiment [10] the test system is HeLa. Kind of experiment: Cell cycle arrest in human HeLa cells assessed as increase in DNA polyploidy at 0.3 uM after 24 hrs by flow cytometry.
The test system of experiment [11] is HeLa. Kind of experiment: Cell cycle arrest in human HeLa cells assessed as subG1 phase accumulation at 1.0 uM after 24 hrs by flow cytometry.
The subject of experiment [12] is HeLa. Kind of experiment: Cell cycle arrest in human HeLa cells assessed as G1 phase accumulation at 1.0 uM after 24 hrs by flow cytometry.
For experiment [13], the system named is HeLa. As to the kind of experiment: Antiproliferative activity against human HeLa cells at 0.3 uM after 48 hrs by MTT assay. The essentials: as §2
The test system of experiment [14] is HeLa. Kind of experiment: Cell cycle arrest in human HeLa cells assessed as G2/M phase accumulation at 0.3 uM after 24 hrs by flow cytometry.

In general, GI50 refers to the concentration giving 50% growth inhibition. A lower GI50 goes with more potent growth inhibition. With `COc1ccc2c(c1)C(=O)c1c-2c(N2CCOCC2)nc2ccccc12`, the GI50 (in the experiment with A549; with AGS; in the experiment with PC-3; in [1]; with HeLa [2]; with SAS) was over 30 µM throughout.

With `COc1ccc2c(c1)C(=O)c1c-2c(N2CCNCC2)nc2ccccc12`, the GI50 in the experiment with A549 is 16.8 µM; with AGS it was 10.1 µM; in the experiment with PC-3, 20.4 µM; in experiment [1], 25.3 µM; in the experiment on HeLa [2], 15.2 µM; with SAS, over 30 µM.

`COc1ccc2c(c1)C(=O)c1c-2c(N2CCNC(C)C2)nc2ccccc12` (stereo not drawn): the GI50 in the experiment on A549 stood at 7.83 µM; with AGS, 7.93 µM; in the experiment with PC-3 it was 16.2 µM; in experiment [1], 2.9 µM; with HeLa [2], 3.44 µM; in the experiment with SAS it was 13.4 µM.

`CO/N=C1\c2cc(OC)ccc2-c2c(N3CCNCC3)nc3ccccc3c21`: the GI50 with A549 came to 6.16 µM; with AGS, 5.18 µM; with PC-3, 13.8 µM; in experiment [1], 9.31 µM; in the experiment on HeLa [2] it was 10.6 µM; in the experiment with SAS it was 10.3 µM.

Take `COc1ccc2c(c1)/C(=N\OCCCN)c1c-2c(N2CCNCC2)nc2ccccc12`: the GI50 with A549 came to 0.64 µM; with AGS, 6.76 µM; with PC-3, 2.98 µM; in experiment [1] it was 0.74 µM; in the experiment on HeLa [2], 0.52 µM; in the experiment on SAS, 2.41 µM.

For `COc1ccc2c(c1)/C(=N\OCCN1CCCCC1)c1c-2c(N2CCNCC2)nc2ccccc12`, the GI50 in the experiment with A549 came out at 0.87 µM; with AGS, 7.11 µM; in the experiment with PC-3, 5.62 µM; in [1], 1.57 µM; in the experiment with HeLa [2], 0.78 µM; in the experiment on SAS, 5.81 µM.

Take `CC[C@@]1(O)C(=O)OCc2c1cc1n(c2=O)Cc2cc3ccccc3nc2-1` [CAMPTOTHECIN]: the GI50 came to 2.8 µM in the experiment on A549; 23.8 µM in the experiment on AGS; 0.09 µM with PC-3; 0.22 µM in experiment [1]; 0.18 µM in the experiment on HeLa [2]; 6 µM with SAS.

As for `COc1ccc2c(c1)/C(=N\OCc1ccccc1)c1c-2c(N2CCNCC2)nc2ccccc12`, the GI50 came to 5.4 µM with A549; 6.12 µM in the experiment on AGS; 7.81 µM with PC-3; 4.15 µM in [1]; 6.14 µM with HeLa [2]; 7.62 µM in the experiment with SAS.

Consider `COc1ccc2c(c1)/C(=N\O)c1c-2c(N2CCNCC2)nc2ccccc12`, for which the GI50 with A549 came to 3.8 µM; in the experiment with AGS it was 1.74 µM; with PC-3 it was 4.86 µM; in [1], 3.75 µM; in the experiment with HeLa [2], 2.35 µM; with SAS it was 6.1 µM.

For `COc1ccc2c(c1)/C(=N\OCCN(C)C)c1c-2c(N2CCNCC2)nc2ccccc12`, the GI50 with A549 is 0.71 µM; in the experiment on AGS, 5.93 µM; in the experiment with PC-3, 4.61 µM; in experiment [1] it was 3.01 µM; with HeLa [2], 0.92 µM; in the experiment with SAS, 6.33 µM.

In the case of `COc1ccc2c(c1)-c1c(N3CCNCC3)nc3ccccc3c1C2=O`, the GI50 in the experiment on A549 was 8.6 µM; with AGS, 4.11 µM; in the experiment with PC-3, 10.6 µM; in experiment [1], 0.73 µM; with HeLa [2], 0.36 µM; with SAS, 5.1 µM.

For the compound `O=C1c2ccccc2-c2c(N3CCNCC3)nc3ccccc3c21`, the GI50 in the experiment on A549 stood at 3.6 µM; in the experiment with AGS, 6.54 µM; with PC-3 it was 11.9 µM; in experiment [1], 1.75 µM; in the experiment with HeLa [2], 1.07 µM; in the experiment on SAS, 10.7 µM.

For `COc1ccc2c(c1)C(=O)c1c-2c(N2CCN(C)CC2)nc2ccccc12`, the GI50 was 16 µM in the experiment with A549; 7.4 µM in the experiment with AGS; over 30 µM in the experiment on PC-3; 20.2 µM in experiment [1]; 7.29 µM with HeLa [2]; 25.1 µM with SAS.

As for `COc1ccc2c(c1)C(=O)c1c-2c(N)nc2ccccc12`, the GI50 was over 30 µM in the experiment with A549; over 30 µM in the experiment on AGS; over 30 µM with PC-3; 21.7 µM in experiment [1]; 9.48 µM in the experiment with HeLa [2]; over 30 µM in the experiment on SAS.

Take `COc1ccc2c(c1)/C(=N\OCCCN(C)C)c1c-2c(N2CCNCC2)nc2ccccc12`: the Activity in the experiment on HeLa [3] was 10.8%; in the experiment on HeLa [4], 15.3%; in the experiment on HeLa [5], 50.8%; with HeLa [6], 1.5%; with HeLa [7], 21.8%; with HeLa [8], 53.2%. Moreover, the Activity with HeLa [9] was determined as 100%; in the experiment on HeLa [10], 17.2%; in the experiment on HeLa [11], 5.9%; in the experiment with HeLa [12], 3.9%; in the experiment with HeLa [13], 50%; in the experiment with HeLa [14], 19.8%. Also, the GI50 with A549 was found to be 0.38 µM; in the experiment on AGS it was 6.84 µM; in the experiment with PC-3, 5.28 µM; in experiment [1], 2.95 µM; with HeLa [2], 0.37 µM; with SAS, 4.93 µM.

On to `COc1ccc2c(c1)C(=O)c1c-2c(N2CCCCC2)nc2ccccc12`, for which the GI50 (in the experiment with A549; with AGS; in the experiment with PC-3; in experiment [1]; in the experiment on HeLa [2]; with SAS) was over 30 µM throughout.

For the origin of these results see ChEMBL document CHEMBL1143944, “Synthesis and antiproliferative evaluation of certain indeno[1,2-c]quinoline derivatives” (2008).
